Several values for one entry are separate records, joined by “and”; a condition that tells them apart may be missing. Equal values may be shown once.
Test system: HEK-293T
Assay: Multiplex assay against HEK293T
Format: toxicity, cell-based
Conditions: human
Outline: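 Cells were classed with CellPathfinder machine-learning gating, first as Hoechst high-intensity objects or normal cells, then (normal cells) as healthy, pyknosed or fragmented nuclei, and finally (pyknosed cells) as mitotic or apoptotic. Staining of live cells at seeding used Hoechst33342, BioTracker Green Microtubule Cytoskeleton Dye, MitoTracker Red and Annexin V Alexa Fluor 680, with imaging on a CQ1 microscope at 37°C and 5% CO2 after compound addition. Tubulin, mitochondrial-mass and membrane-permeability phenotypes are per cents of healthy-nucleus cells.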

[1] = 12 h, 1 µM, compound concentration 1 uM
[2] = 12 h, 10 µM, compound concentration 10 uM
[3] = 24 h, 1 µM, compound concentration 1 uM
[4] = 24 h, 10 µM, compound concentration 10 uM
[5] = 48 h, 1 µM, compound concentration 1 uM
[6] = 48 h, 10 µM, compound concentration 10 uM

Compound: O=C(NCCNCC(O)COc1ccc(O)cc1)N1CCOCC1.O=C(NCCNCC(O)COc1ccc(O)cc1)N1CCOCC1.O=C(O)/C=C/C(=O)O (stereo unspecified) [XAMOTEROL FUMARATE]
- Population Apoptotic (%) [1]: 39% and 60%
- Population Fragmented Nuclei (%) [1]: 5%
- Population Healthy Nuclei (%) [1]: 79% and 76%
- Population Hoechst High Intensity Objects (%) [1]: 4% and 14%
- Population Membrane Permeable-Phenotype (%) [1]: 0%
- Population Mitochondria Different-Phenotype (%) [1]: 39% and 57%
- Population Mitotic Cells (%) [1]: 60% and 39%
- Population Normal (%) [1]: 95% and 85%
- Population Pyknosed Nuclei (%) [1]: 14% and 17%
- Population Tubulin-Different-Phenotype (%) [1]: 26% and 21%
- Total Cell Count [1]: 339 and 271
- Population Apoptotic (%) [2]: 35% and 29%
- Population Fragmented Nuclei (%) [2]: 7% and 4%
- Population Healthy Nuclei (%) [2]: 83% and 86%
- Population Hoechst High Intensity Objects (%) [2]: 6% and 5%
- Population Membrane Permeable-Phenotype (%) [2]: 0%
- Population Mitochondria Different-Phenotype (%) [2]: 39% and 62%
- Population Mitotic Cells (%) [2]: 65% and 70%
- Population Normal (%) [2]: 93% and 94%
- Population Pyknosed Nuclei (%) [2]: 8% and 9%
- Population Tubulin-Different-Phenotype (%) [2]: 19% and 23%
- Total Cell Count [2]: 499 and 406
- Population Apoptotic (%) [3]: 26% and 45%
- Population Fragmented Nuclei (%) [3]: 8% and 9%
- Population Healthy Nuclei (%) [3]: 78% and 80%
- Population Hoechst High Intensity Objects (%) [3]: 6% and 13%
- Population Membrane Permeable-Phenotype (%) [3]: 0%
- Population Mitochondria Different-Phenotype (%) [3]: 18% and 38%
- Population Mitotic Cells (%) [3]: 73% and 54%
- Population Normal (%) [3]: 93% and 86%
- Population Pyknosed Nuclei (%) [3]: 12% and 10%
- Population Tubulin-Different-Phenotype (%) [3]: 17% and 15%
- Total Cell Count [3]: 475 and 366
- Population Apoptotic (%) [4]: 21% and 33%
- Population Fragmented Nuclei (%) [4]: 9% and 7%
- Population Healthy Nuclei (%) [4]: 79% and 85%
- Population Hoechst High Intensity Objects (%) [4]: 5% and 4%
- Population Membrane Permeable-Phenotype (%) [4]: 0%
- Population Mitochondria Different-Phenotype (%) [4]: 25% and 42%
- Population Mitotic Cells (%) [4]: 78% and 66%
- Population Normal (%) [4]: 94% and 95%
- Population Pyknosed Nuclei (%) [4]: 11% and 7%
- Population Tubulin-Different-Phenotype (%) [4]: 12% and 17%
- Total Cell Count [4]: 632 and 542
- Population Apoptotic (%) [5]: 21% and 41%
- Population Fragmented Nuclei (%) [5]: 14% and 11%
- Population Healthy Nuclei (%) [5]: 77% and 81%
- Population Hoechst High Intensity Objects (%) [5]: 2% and 4%
- Population Membrane Permeable-Phenotype (%) [5]: 2% and 0%
- Population Mitochondria Different-Phenotype (%) [5]: 11% and 18%
- Population Mitotic Cells (%) [5]: 78% and 58%
- Population Normal (%) [5]: 97% and 95%
- Population Pyknosed Nuclei (%) [5]: 7% and 6%
- Population Tubulin-Different-Phenotype (%) [5]: 9% and 10%
- Total Cell Count [5]: 918 and 526
- Population Apoptotic (%) [6]: 17% and 25%
- Population Fragmented Nuclei (%) [6]: 15% and 16%
- Population Healthy Nuclei (%) [6]: 79% and 77%
- Population Hoechst High Intensity Objects (%) [6]: 0% and 2%
- Population Membrane Permeable-Phenotype (%) [6]: 1% and 0%
- Population Mitochondria Different-Phenotype (%) [6]: 13% and 16%
- Population Mitotic Cells (%) [6]: 82% and 74%
- Population Normal (%) [6]: 99% and 97%
- Population Pyknosed Nuclei (%) [6]: 5%
- Population Tubulin-Different-Phenotype (%) [6]: 6% and 10%
- Total Cell Count [6]: 1116 and 827

From ChEMBL document CHEMBL5724801, “EUbOPEN Chemogenomics Library - Multiplex” (2024)
